Laboratory results reported in ChEMBL document CHEMBL1629526, “4-[1-(Substituted aryl/alkyl carbonyl)-benzoimidazol-2-yl]-benzenesulfonic acids: synthesis, antimicrobial activity, QSAR studies, and antiviral evaluation” (Eur J Med Chem, 2010).

Tests used:
Staphylococcus aureus = experiment: Antimicrobial activity against Staphylococcus aureus after 24 hrs by tube dilution method; format: functional
Bacillus subtilis = experiment: Antimicrobial activity against Bacillus subtilis after 24 hrs by tube dilution method; format: functional
Outline: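 Serial dilutions in double-strength nutrient broth (I.P.) with ciprofloxacin as reference, tube dilution, incubated 37 °C for 24 h. MIC is the lowest concentration that inhibited growth.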

Escherichia coli = experiment: Antimicrobial activity against Escherichia coli after 24 hrs by tube dilution method; format: functional
Candida albicans = experiment: Antimicrobial activity against Candida albicans after 48 hrs by tube dilution method; format: functional
Aspergillus niger = experiment: Antimicrobial activity against Aspergillus niger after 7 days by tube dilution method; format: functional; settings: 168 h
[1] = Cytotoxicity against cat CRFK cells assessed as cell viability by MTS assay; format: cell-based, Felis catus; settings: crfk
Outline: (§1)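 Uninfected cultures were run in parallel with the antiviral assays. Viability was read by colorimetric formazan MTS assay.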

Felid alphaherpesvirus 1 = experiment: Antiviral activity against Feline herpesvirus 1 infected in cat CRFK cells assessed as inhibition of virus induced cytopathicity after 2 to 4 days by MTS assay; format: functional, organism-based; settings: Felid alphaherpesvirus 1, CRFK
Feline coronavirus = experiment: Antiviral activity against Feline coronavirus infected in cat CRFK cells assessed as inhibition of virus induced cytopathicity after 2 to 4 days by MTS assay; format: functional, organism-based; settings: Alphacoronavirus 1, CRFK
[2] = Cytotoxicity against human HEL cells assessed as altered cell morphology; format: cell-based
Outline: (§2)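 Uninfected cell cultures run alongside the antiviral assays, exposed to serial compound dilutions and incubated at 37 °C for 2–4 days. Toxicity was scored microscopically and reported as the minimum cytotoxic concentration (MCC), the lowest concentration causing a detectable change in normal cell morphology.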

Human alphaherpesvirus 1 [3] = experiment: Antiviral activity against Herpes simplex virus 1 KOS infected in HEL cells assessed as inhibition of virus induced cytopathicity after 2 to 4 days by MTS assay; format: functional, organism-based; settings: Human alphaherpesvirus 1, KOS
Human alphaherpesvirus 2 = experiment: Antiviral activity against Herpes simplex virus 2 G infected in HEL cells assessed as inhibition of virus induced cytopathicity after 2 to 4 days by MTS assay; format: functional, organism-based; settings: Human alphaherpesvirus 2, strain G
Vaccinia virus = experiment: Antiviral activity against Vaccinia virus infected in HEL cells assessed as inhibition of virus induced cytopathicity after 2 to 4 days by MTS assay; format: functional, organism-based; settings: Orthopoxvirus vaccinia
[4] = test system: Vesicular stomatitis virus; experiment: Antiviral activity against Vesicular stomatitis virus infected in HEL cells assessed as inhibition of virus induced cytopathicity after 2 to 4 days by MTS assay; format: functional, organism-based
Human alphaherpesvirus 1 [5] = experiment: Antiviral activity against thymidine kinase deficient acyclovir-resistant Herpes simplex virus 1 KOS infected in HEL cells assessed as inhibition of virus induced cytopathicity after 2 to 4 days by MTS assay; format: functional, organism-based; settings: Human alphaherpesvirus 1, KOS
HeLa = experiment: Cytotoxicity against human HeLa cells assessed as cell viability by MTS assay; format: cell-based; settings: hela; outline: as §1
[6] = Cytotoxicity against human HeLa cells assessed as altered cell morphology; format: cell-based; outline: as §2
[7] = test system: Vesicular stomatitis virus; experiment: Antiviral activity against Vesicular stomatitis virus infected in human HeLa cells assessed as inhibition of virus induced cytopathicity by visual scoring of CPE; format: functional, organism-based
[8] = test system: Vesicular stomatitis virus; experiment: Antiviral activity against Vesicular stomatitis virus infected in human HeLa cells assessed as inhibition of virus induced cytopathicity after 2 to 4 days by MTS assay; format: functional, organism-based
Coxsackievirus B4 [9] = experiment: Antiviral activity against coxsackievirus B4 infected in human HeLa cells assessed as inhibition of virus induced cytopathicity by visual scoring of CPE; format: functional, organism-based; settings: Enterovirus B
Coxsackievirus B4 [10] = experiment: Antiviral activity against coxsackievirus B4 infected in human HeLa cells assessed as inhibition of virus induced cytopathicity after 2 to 4 days by MTS assay; format: functional, organism-based; settings: Enterovirus B
[11] = test system: Respiratory syncytial virus; experiment: Antiviral activity against Respiratory syncytial virus infected in human HeLa cells assessed as inhibition of virus induced cytopathicity by visual scoring of CPE; format: functional, organism-based
[12] = test system: Respiratory syncytial virus; experiment: Antiviral activity against Respiratory syncytial virus infected in human HeLa cells assessed as inhibition of virus induced cytopathicity after 2 to 4 days by MTS assay; format: functional, organism-based
MDCK = experiment: Cytotoxicity against MDCK cells assessed as cell viability by MTS assay; format: cell-based, Canis lupus familiaris; settings: dog, mdck; outline: as §1
[13] = Cytotoxicity against MDCK cells assessed as altered cell morphology; format: cell-based, Canis lupus familiaris; settings: dog; outline: as §2
Influenza A virus [14] = experiment: Antiviral activity against Influenza A H3N2 virus subtype infected in MDCK cells assessed as inhibition of virus induced cytopathicity by visual scoring of CPE; format: functional, organism-based
Influenza A virus [15] = experiment: Antiviral activity against Influenza A H3N2 virus subtype infected in MDCK cells assessed as inhibition of virus induced cytopathicity after 2 to 4 days by MTS assay; format: functional, organism-based
Influenza B virus [16] = experiment: Antiviral activity against Influenza B virus infected in MDCK cells assessed as inhibition of virus induced cytopathicity by visual scoring of CPE; format: functional, organism-based
Influenza B virus [17] = experiment: Antiviral activity against Influenza B virus infected in MDCK cells assessed as inhibition of virus induced cytopathicity after 2 to 4 days by MTS assay; format: functional, organism-based
[18] = Cytotoxicity against african green monkey Vero cells assessed as altered cell morphology; format: cell-based; settings: chlorocebus sabaeus; outline: as §2
Human respirovirus 3 = experiment: Antiviral activity against parainfluenza-3 virus infected in african green monkey Vero cells assessed as inhibition of virus induced cytopathicity after 2 to 4 days by MTS assay; format: functional, organism-based; settings: Human respirovirus 3, Vero
[19] = test system: Mammalian orthoreovirus 1; experiment: Antiviral activity against Reovirus 1 virus infected in african green monkey Vero cells assessed as inhibition of virus induced cytopathicity after 2 to 4 days by MTS assay; format: functional, organism-based; settings: Mammalian orthoreovirus 1, Vero
Sindbis virus = experiment: Antiviral activity against Sindbis virus infected in african green monkey Vero cells assessed as inhibition of virus induced cytopathicity after 2 to 4 days by MTS assay; format: functional, organism-based
Coxsackievirus B4 [20] = experiment: Antiviral activity against Coxsackie virus B4 infected in african green monkey Vero cells assessed as inhibition of virus induced cytopathicity after 2 to 4 days by MTS assay; format: functional, organism-based; settings: Enterovirus B
Punta Toro virus = experiment: Antiviral activity against Punta Toro virus infected in african green monkey Vero cells assessed as inhibition of virus induced cytopathicity after 2 to 4 days by MTS assay; format: functional, organism-based

COc1ccc(C(=O)n2c(-c3ccc(S(=O)(=O)O)cc3)nc3ccccc32)cc1
> 100 µg/mL: CC50 [1] | EC50 (Felid alphaherpesvirus 1) | EC50 (Feline coronavirus) | MCC [2] | EC50 (Human alphaherpesvirus 1 [3]) | EC50 (Human alphaherpesvirus 2) | EC50 (Vaccinia virus) | EC50 [4] | EC50 (Human alphaherpesvirus 1 [5]) | CC50 (HeLa) | MCC [6] | EC50 [7] | EC50 [8] | EC50 (Coxsackievirus B4 [9]) | EC50 (Coxsackievirus B4 [10]) | EC50 [11] | EC50 [12] | CC50 (MDCK) | MCC [13] | EC50 (Influenza A virus [14]) | EC50 (Influenza A virus [15]) | EC50 (Influenza B virus [16]) | EC50 (Influenza B virus [17]) | MCC [18] | EC50 (Human respirovirus 3) | EC50 [19] | EC50 (Sindbis virus) | EC50 (Coxsackievirus B4 [20]) | EC50 (Punta Toro virus)
> 50 µg/mL: MBC (Staphylococcus aureus) | MBC (Bacillus subtilis) | MFC (Candida albicans) | MFC (Aspergillus niger)
3.12 µg/mL: MBC (Escherichia coli)

O=C(c1ccc([N+](=O)[O-])cc1)n1c(-c2ccc(S(=O)(=O)O)cc2)nc2ccccc21
25 µg/mL: MFC (Candida albicans)
> 50 µg/mL: MFC (Aspergillus niger)
> 100 µg/mL: CC50 [1] | EC50 (Felid alphaherpesvirus 1) | EC50 (Feline coronavirus) | MCC [2] | EC50 (Human alphaherpesvirus 1 [3]) | EC50 (Human alphaherpesvirus 2) | EC50 (Vaccinia virus) | EC50 [4] | EC50 (Human alphaherpesvirus 1 [5]) | CC50 (HeLa) | MCC [6] | EC50 [7] | EC50 [8] | EC50 (Coxsackievirus B4 [9]) | EC50 (Coxsackievirus B4 [10]) | EC50 [11] | EC50 [12] | CC50 (MDCK) | MCC [13] | EC50 (Influenza A virus [14]) | EC50 (Influenza A virus [15]) | EC50 (Influenza B virus [16]) | EC50 (Influenza B virus [17]) | MCC [18] | EC50 (Human respirovirus 3) | EC50 [19] | EC50 (Sindbis virus) | EC50 (Coxsackievirus B4 [20]) | EC50 (Punta Toro virus)
1.56 µg/mL: MBC (Escherichia coli)
50 µg/mL: MBC (Staphylococcus aureus) | MBC (Bacillus subtilis)
